Activity calls are given as the source filed them. No cut-off for these calls is given here.

What all share (type): cell-based
Data set [1] has as its system SKNBE2. The data set can be described thus: Modulation of Gal4-fused VP16 expressed in SKNBE(2) cells co-transfected with UAS repoter gene assessed as decrease in luciferase activity at 1.55 to 15 uM incubated for 18 hrs by luciferase reporter gene assay. To be noted: Human alphaherpesvirus 2, filed as modulator, dose 1.55-15 µM. Summed up:
(§1)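 Constitutive control: cells transfected (Lipofectamine 2000) with Gal4-VP16 expression plasmid (2 μg) plus 5xUAS-luciferase reporter (2 μg), 18 h; replated 10,000 cells/well, 4 h; ligand or vehicle in quadruplicate for 18 h; luciferase read by Britelite Plus; signal as fold change over vehicle-treated cells. Mean ± s.e.m. (n=4); one-way ANOVA versus vehicle.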
In general terms: In a reporter assay the amount or activity of a reporter protein is the signal.

For data set [2], the target named is Nuclear receptor subfamily 4 group A member 2 (Homo sapiens) (UniProt P43354). The data set can be described thus: Modulation of full length human Nurr1 expressed in […] cells co-transfected with luciferase reporter plasmid harboring NBRE response element assessed as decrease in luciferase activity at 1.55 to 15 uM incubated for 18 hrs by luciferase reporter gene assay. Conditions: SKNBE2, filed as modulator, dose 1.55-15 µM. Summed up: (§2)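 Cells transfected (Lipofectamine 2000, 18 h) with full-length Nurr1 expression plasmid (2 μg) and 3xNBRE- or 3xNurRE-luciferase reporter (6 μg), no internal control normalisation; replated 10,000 cells/well, 4 h; ligand or vehicle in quadruplicate for 18 h; Britelite Plus luminescence as fold change over vehicle. Mean ± s.e.m. (n=4); one-way ANOVA versus vehicle.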

Data set [3] has as its system PC-12. The data set can be described thus: Modulation of Gal4-fused VP16 expressed in PC12 cells co-transfected with UAS repoter gene assessed as decrease in luciferase activity at 1.55 to 15 uM incubated for 18 hrs by luciferase reporter gene assay. Conditions: Human alphaherpesvirus 2, filed as modulator, dose 1.55-15 µM. Summed up:
as §1

For data set [4], the system named is HEK293T. Put plainly: Modulation of Gal4-fused VP16 expressed in HEK293T cells co-transfected with UAS repoter gene assessed as decrease in luciferase activity at 1.55 to 15 uM incubated for 18 hrs by luciferase reporter gene assay. To be noted: Human alphaherpesvirus 2, filed as modulator, dose 1.55-15 µM. Summed up: as §1
In data set [5] the target is Nuclear receptor subfamily 4 group A member 2 (Homo sapiens) (UniProt P43354). The data set can be described thus: Modulation of full length human Nurr1 expressed in […] cells co-transfected with luciferase reporter plasmid harboring NurRE response element assessed as decrease in luciferase activity at 1.55 to 15 uM incubated for 18 hrs by luciferase reporter gene assay. Conditions: SKNBE2, filed as modulator, dose 1.55-15 µM. The method in brief:
as §2

Data set [6] has the same target. Put plainly: Modulation of full length human Nurr1 expressed in HEK293T cells co-transfected with luciferase reporter plasmid harboring NBRE response element assessed as decrease in luciferase activity at 1.55 to 15 uM incubated for 18 hrs by luciferase reporter gene assay. To be noted: filed as modulator, dose 1.55-15 µM. The method in brief:
as §2

Data set [7] deals with PC-12. Put plainly: Cytotoxicity in rat PC-12 cells assessed as reduction in cell viability at 1.55 to 15 uM incubated for 18 hrs by Cell Titer-Glo assay. To be noted: pc-12, 18 h, dose 1.55-15 µM. The method in brief: (§3)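 Cells seeded 1.5 million per 10-cm dish; next day replated at 10,000 cells/well in 384-well format, 4 h, then ligand or vehicle (water, ethanol or DMSO by ligand) added in quadruplicate for 18 h; viability read by CellTiter-Glo luminescence. Mean ± s.e.m. (n=4), generally 2 independent experiments; one-way ANOVA versus vehicle.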
For orientation: In ATP-based viability assays light output follows the ATP content of the culture.

Data set [8] deals with Nuclear receptor subfamily 4 group A member 2 (Homo sapiens) (UniProt P43354). The data set can be described thus: Modulation of full length human Nurr1 expressed in HEK293T cells co-transfected with luciferase reporter plasmid harboring NurRE response element assessed as decrease in luciferase activity at 1.55 to 15 uM incubated for 18 hrs by luciferase reporter gene assay. Conditions: filed as modulator, dose 1.55-15 µM. Summed up:
as §2

Data set [9] concerns SK-N-BE(2). The data set can be described thus: Cytotoxicity in human SKNBE2 cells assessed as reduction in cell viability at 1.55 to 15 uM incubated for 18 hrs by Cell Titer-Glo assay. Conditions: dose 1.55-15 µM. Summed up:
as §3

In data set [10] the test system is HEK-293T. Put plainly: Cytotoxicity in human HEK293T cells assessed as reduction in cell viability at 1.55 to 15 uM incubated for 18 hrs by Cell Titer-Glo assay. To be noted: dose 1.55-15 µM. The method in brief:
as §3

For data set [11], the target named is Nuclear receptor subfamily 4 group A member 2 (Homo sapiens) (UniProt P43354). The data set can be described thus: Modulation of full length human Nurr1 expressed in PC-12 cells co-transfected with luciferase reporter plasmid harboring NBRE response element assessed as decrease in luciferase activity at 1.55 to 15 uM incubated for 18 hrs by luciferase reporter gene assay. Conditions: filed as modulator, dose 1.55-15 µM. Summed up:
as §2

Chain of Nuclear receptor subfamily 4 group A member 2 (Homo sapiens) (P43354 whole entry): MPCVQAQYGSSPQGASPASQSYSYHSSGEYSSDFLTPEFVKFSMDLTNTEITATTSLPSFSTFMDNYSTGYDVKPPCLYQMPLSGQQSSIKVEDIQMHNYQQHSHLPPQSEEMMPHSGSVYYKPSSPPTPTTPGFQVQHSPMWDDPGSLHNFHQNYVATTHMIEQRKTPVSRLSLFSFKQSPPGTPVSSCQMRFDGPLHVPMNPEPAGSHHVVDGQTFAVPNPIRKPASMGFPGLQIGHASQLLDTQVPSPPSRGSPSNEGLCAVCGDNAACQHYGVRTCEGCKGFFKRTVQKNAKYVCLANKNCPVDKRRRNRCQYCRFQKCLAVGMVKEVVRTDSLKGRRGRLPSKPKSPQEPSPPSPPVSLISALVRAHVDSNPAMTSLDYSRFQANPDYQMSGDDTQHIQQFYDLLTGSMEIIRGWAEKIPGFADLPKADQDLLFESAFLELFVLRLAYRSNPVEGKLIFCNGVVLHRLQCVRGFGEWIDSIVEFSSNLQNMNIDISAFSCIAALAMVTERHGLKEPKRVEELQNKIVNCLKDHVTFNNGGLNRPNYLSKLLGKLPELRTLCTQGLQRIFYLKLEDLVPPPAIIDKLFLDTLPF

As for `CC[C@@]1(O)C(=O)OCc2c1cc1n(c2=O)Cc2cc3ccccc3nc2-1` [CAMPTOTHECIN], the outcome in data set [1], in [2], in [3], in [4], in data set [5] and in data set [6] was Active. The outcome in [8] and in data set [11] was Active. Moreover, the Activity entry in data set [7], in data set [9] and in data set [10] was “Toxic” throughout.

These data come from ChEMBL document CHEMBL5030505, “Assessment of NR4A Ligands That Directly Bind and Modulate the Orphan Nuclear Receptor Nurr1” (J Med Chem, 2020).
